What was measured:
CHO [1] = assay: Selectivity index as IC50 CHO/IC50 Plasmodium falciparum; type: functional
Plasmodium falciparum = assay: Antimalarial activity against Plasmodium falciparum; type: functional, organism-based
Summary of the method: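 pLDH read-out of P. falciparum growth. Compounds in DMSO (10 mg/mL) serially diluted twofold in duplicate. Non-synchronous culture added at 5% hematocrit, 2% parasitemia. Incubated 72 h at 37 °C under 95% N2/3% CO2/2% O2. Sample of resuspended wells mixed with pLDH assay mixture, absorbance at 540 nm after 1 h. IC50 from non-linear regression, mean ± SD of four independent assays.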

CHO [2] = assay: Cytotoxicity against CHO cell line; type: functional, cell-based, Cricetulus griseus
Summary of the method: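 CHO cells in RPMI-1640 with 10% FBS, 25 mM HEPES and gentamicin, grown to 50% confluency before compounds added in DMSO. Viability after 24 h by MTT (1 mg/mL), 30 min further incubation, medium removed, DMSO added, absorbance at 540 nm. Run in quadruplicate. IC50 by non-linear regression.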

Structure (SMILES) | Ratio IC50 (CHO [1]) | IC50 (Plasmodium falciparum; Plasmodium falciparum) | IC50 (CHO [2]; Cricetulus griseus, CHO) | IC50 (Plasmodium falciparum) | IC50 (CHO [2]; cho)
Cl.Cl.Nc1cccc(SC[C@H]2CO[C@@](CCc3ccc(Cl)cc3)(Cn3ccnc3)O2)c1 | 7.5 | 1.2 µM | 9 µM | – | –
Cl.Clc1ccc(CC[C@]2(Cn3ccnc3)OC[C@@H](CSc3ccc4ccccc4c3)O2)cc1 | 7.5 | 1.2 µM | 9 µM | – | –
Cl.Nc1ccc(SC[C@@H]2CO[C@@](CCc3ccc(Cl)cc3)(Cn3ccnc3)O2)cc1 | 287.7 | 1.3 µM | 374 µM | – | –
Cl.O=C(CCc1ccc(Cl)cc1)Cn1ccnc1 | 6.7 | 25 µM | 168 µM | – | –
Cl.Clc1ccc(CC[C@@]2(Cn3ccnc3)OC[C@@H](CSc3ccc(Br)cc3)O2)cc1 | 13.3 | 0.9 µM | 12 µM | – | –
Cl.Nc1ccccc1SC[C@H]1CO[C@](CCc2ccc(Cl)cc2)(Cn2ccnc2)O1 | 2 | 3.3 µM | 6.6 µM | – | –
Cl.FC[C@@H]1CO[C@@](CCc2ccc(Cl)cc2)(Cn2ccnc2)O1 | 1.2 | 20 µM | 24 µM | – | –
Cl.Cl.Nc1ccc(OC[C@@H]2CO[C@@](CCc3ccc(Cl)cc3)(Cn3ccnc3)O2)cc1 | 10.8 | 1.3 µM | 14 µM | – | –
Cl.OC(CCc1ccc(Cl)cc1)Cn1ccnc1 (stereo unspecified) | 4.5 | 70 µM | 314 µM | – | –
Cl.Cl.Clc1ccc(CC[C@@]2(Cn3ccnc3)OC[C@@H](CSc3ccncc3)O2)cc1 | 5.5 | 4.9 µM | 27 µM | – | –
Cl.Cl.Nc1ccccc1SC[C@H]1CO[C@@](CCc2ccc(Cl)cc2)(Cn2ccnc2)O1 | 4.8 | 2.3 µM | 11 µM | – | –
C[C@H]1CO[C@@](CCc2ccc(Cl)cc2)(Cn2ccnc2)O1.Cl | 9.5 | 4.1 µM | 39 µM | – | –
Cc1ccc(S(=O)(=O)OC[C@H]2CO[C@](CCc3ccc(Cl)cc3)(Cn3ccnc3)O2)cc1 | 4.6 | 2.8 µM | 13 µM | – | –
Cl.Nc1ccc(SC[C@H]2CO[C@](CCc3ccc(Cl)cc3)(Cn3ccnc3)O2)cc1 | 84.7 | 3 µM | 254 µM | – | –
COc1ccc(CCC(O)Cn2ccnc2)cc1.Cl (stereo unspecified) | 3.1 | 38 µM | 116 µM | – | –
Cl.Cl.Nc1cccc(SC[C@@H]2CO[C@](CCc3ccc(Cl)cc3)(Cn3ccnc3)O2)c1 | 60 | 0.3 µM | 18 µM | – | –
CSC[C@@H]1CO[C@@](CCc2ccc(Cl)cc2)(Cn2ccnc2)O1.Cl | 4.7 | 2.1 µM | 9.3 µM | – | –
C[C@@H]1CO[C@@](CCc2ccc(Cl)cc2)(Cn2ccnc2)O1.Cl | 7.3 | 7 µM | 51 µM | – | –
C[C@@H]1CO[C@](CCc2ccc(Cl)cc2)(Cn2ccnc2)O1.Cl | 4.4 | 23 µM | 102 µM | – | –
COc1ccc(OC[C@@H]2CO[C@](CCc3ccc(Cl)cc3)(Cn3ccnc3)O2)cc1.Cl | 18.8 | 0.8 µM | 15 µM | – | –
Cl.Cl.Nc1ccccc1SC[C@@H]1CO[C@](CCc2ccc(Cl)cc2)(Cn2ccnc2)O1 | 10 | 0.6 µM | 6 µM | – | –

Structure (SMILES) | Ratio IC50 (CHO [1]) | IC50 (Plasmodium falciparum; Plasmodium falciparum) | IC50 (CHO [2]; Cricetulus griseus, CHO) | IC50 (Plasmodium falciparum) | IC50 (CHO [2]; cho)
Cl.Clc1ccc(CC[C@@]2(Cn3ccnc3)OC[C@@H](CSc3ccccc3)O2)cc1 | 2.1 | 3.3 µM | 7 µM | – | –
CCC(COC(C)=O)n1ccnc1 (stereo unspecified) | 222.7 | 8.3 µM | 1850 µM | – | –
Cl.Cl.Nc1ccccc1SC[C@@H]1CO[C@@](CCc2ccc(Cl)cc2)(Cn2ccnc2)O1 | 4.1 | 3.9 µM | 16 µM | – | –
Oc1ccc(SC[C@@H]2CO[C@@](CCc3ccc(Cl)cc3)(Cn3ccnc3)O2)cc1 | 181.6 | 0.06 µM | 10.9 µM | – | –
Cc1ccc(S(=O)(=O)OC[C@@H]2CO[C@@](CCc3ccc(Cl)cc3)(Cn3ccnc3)O2)cc1 | 2.8 | 2.9 µM | 8 µM | – | –
Cl.Cl.Nc1ccc(SC[C@@H]2CO[C@](CCc3ccc(Cl)cc3)(Cn3ccnc3)O2)cc1 [AZALANSTAT DIHYDROCHLORIDE] | 16.3 | 0.8 µM | 13 µM | – | –
Cl.Clc1ccc(CCC2(Cn3ccnc3)OCCO2)cc1 | 9.3 | 9 µM | 84 µM | – | –
Cc1ccc(S(=O)(=O)OC[C@H]2CO[C@@](CCc3ccc(Cl)cc3)(Cn3ccnc3)O2)cc1 | 3 | 1.9 µM | 5.7 µM | – | –
Cl.Clc1ccc(CCC2(Cn3ccnc3)SCCS2)cc1 | 10.9 | 2.3 µM | 25 µM | – | –
C[C@@H]1CO[C@@](CCc2ccccc2)(Cn2ccnc2)O1.Cl | 2226.7 | 0.34 µM | 668 µM | – | –
Cl.Nc1cccc(SC[C@@H]2CO[C@@](CCc3ccc(Cl)cc3)(Cn3ccnc3)O2)c1 | 5 | 2 µM | 10 µM | – | –
Cc1ccc(S(=O)(=O)OC[C@@H]2CO[C@](CCc3ccc(Cl)cc3)(Cn3ccnc3)O2)cc1 | 3.2 | – | – | 1.2 µM | 3.8 µM
Cl.Oc1ccc(OC[C@@H]2CO[C@@](CCc3ccc(Cl)cc3)(Cn3ccnc3)O2)cc1 | 0.8 | 1.1 µM | 0.9 µM | – | –
Cl.Clc1ccc(CC[C@@]2(Cn3ccnc3)OC[C@@H](CSc3ccc(Cl)cc3)O2)cc1 | 1.3 | 2.5 µM | 3.3 µM | – | –
Cl.Nc1cccc(SC[C@H]2CO[C@](CCc3ccc(Cl)cc3)(Cn3ccnc3)O2)c1 | 3.7 | 2.5 µM | 9.2 µM | – | –
Cc1ccc(S(=O)(=O)OC[C@@H]2CO[C@](CCc3ccc(Cl)cc3)(Cn3ccnc3)O2)cc1.Cl | 10.4 | – | – | 0.67 µM | 7 µM
Cl.Cl.Nc1ccc(SC[C@H]2CO[C@@](CCc3ccc(Cl)cc3)(Cn3ccnc3)O2)cc1 | 2.2 | 2.7 µM | 6 µM | – | –
Cl.OC[C@@H]1CO[C@@](CCc2ccc(Cl)cc2)(Cn2ccnc2)O1 | 25.2 | 9 µM | 227 µM | – | –
COc1ccc(SC[C@@H]2CO[C@@](CCc3ccc(Cl)cc3)(Cn3ccnc3)O2)cc1.Cl | 1.1 | 3.5 µM | 3.7 µM | – | –
C[C@H]1CO[C@](CCc2ccc(Cl)cc2)(Cn2ccnc2)O1.Cl | 4.6 | 18 µM | 82 µM | – | –
Cl.Fc1ccc(COC(CCc2ccc(Cl)cc2)Cn2ccnc2)cc1 (stereo unspecified) | 6.6 | 0.8 µM | 5.3 µM | – | –
